Data set [1] in a line: MRT in cynomolgus monkey at 1 mg/kg, iv measured over 24 hrs by LC/MS/MS analysis. The data set is classed as ADME, organism-based, Macaca fascicularis. The following applies: in vivo. An outline of the steps:
(§1)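 Intravenous 1 mg/kg and oral 5 mg/kg doses. Vehicle: 5% ethanol/55% PEG 400/40% water for rats and dogs; 5% ethanol/22% PEG 400/73% water for cynomolgus; 5% ethanol/25% PEG 400/70% water for rhesus. Half-life and MRT from iv; mean ± SD, n = 3 per route.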

The nature of data set [2]: Volume of distribution at steady state in Sprague-Dawley rat at 1 mg/kg, iv measured over 24 hrs by LC/MS/MS analysis. It is filed as ADME, organism-based. The following applies: in vivo, read-out: Vdss. An outline of the steps: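 Single intravenous dose of 1 mg/kg. Vehicles: rats and dogs 5% ethanol/55% PEG 400/40% water; cynomolgus monkeys 5% ethanol/22% PEG 400/73% water; rhesus monkeys 5% ethanol/25% PEG 400/70% water. Plasma concentration–time data gave Vss and iv half-life. Reported as mean ± SD, n = 3.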

A short description of data set [3]: Clearance in Sprague-Dawley rat at 1 mg/kg, iv measured over 24 hrs by LC/MS/MS analysis. The data set is classed as ADME, organism-based. The following applies: in vivo. An outline of the steps: as §1
The target of a further data set is PI3K p110 beta/p85 alpha (Homo sapiens, UniProt P42338). Briefly: Inhibition of recombinant human full-length N-terminal His-tagged PI3K p110beta/p85alpha using […] as substrate measured after 30 mins by TR-FRET assay. The data set is classed as protein-complex assay.
The nature of data set [4]: Clearance in dog at 1 mg/kg, iv. The conditions noted are these: in vivo. It is filed as ADME, organism-based, Canis lupus familiaris.
The nature of data set [5]: Clearance in Beagle dog at 1 mg/kg, iv measured over 24 hrs by LC/MS/MS analysis. It is filed as ADME, organism-based, Canis lupus familiaris. The conditions noted are these: in vivo. Put shortly:
as §1

The target of data set [6] is PI3-kinase p110-alpha/p85-alpha (Homo sapiens, UniProt P42336). Nature of the data set: Inhibition of human full length PI3K p110alpha/p85alpha using […] as substrate measured after 30 mins by TR-FRET assay. It is filed as protein-complex assay.
The nature of data set [7]: Mutagenecity in Salmonella typhimurium by Ames test. It is filed as toxicity. The following applies: salmonella enterica subsp. enterica serovar typhimurium.
For data set [8], the system named is Rattus norvegicus. Nature of the data set: Antiarthritic activity in Lewis rat model of Freund's incomplete adjuvant-induced arthritis assessed as reduction in ankle swelling at 0.3 mg/kg, po bid administered for 7 days at 12 hrs interval starting from day 10 to day 16 post-immunization by caliper method relative to control. The data set is classed as functional. Also on record: scale not given: the % may be the effect or the level left. The conditions noted are these: time 7 day. An outline of the steps: (§2)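 Established collagen-induced arthritis in female Lewis rats; oral dosing twice daily for 7 days from day 10 after second immunization. Right and left ankle diameters measured by caliper daily, days 9–18; ankle diameter AUC over days 11–18 compared with arthritic vehicle group (ANOVA, p < 0.05). n = 8/treatment group.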

The subject of data set [9] is Rattus norvegicus. Briefly: Antiarthritic activity in Lewis rat model of Freund's incomplete adjuvant-induced arthritis assessed as reduction in ankle swelling at 1 mg/kg, po bid administered for 7 days at 12 hrs interval starting from day 10 to day 16 post-immunization by caliper method relative to control. The data set is classed as functional. Also on record: scale not given: the % may be the effect or the level left. The following applies: time 7 day. An outline of the steps:
as §2

The target in data set [10] is Phosphatidylinositol 4,5-bisphosphate 3-kinase catalytic subunit alpha isoform (Mus musculus, UniProt P42337). Briefly: Inhibition of PI3K p110alpha in mouse embryonic fibroblast cells assessed as reduction in PDGF-induced AKT phosphorylation at S473 residue preincubated for 2 hrs followed by PDGF stimulation and measured after 10 mins. Also on record: species or system MEF. Put shortly:
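MEFs grown overnight in DMEM/15% FBS, starved 2 h in 0.1% FBS, treated 2 h with compound at various concentrations, then stimulated with PDGF (10 ng/mL) 10 min at 37 °C. Lysates probed for total Akt and phospho-Akt S473 by capillary immunoassay; geometric mean, triplicate.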

In data set [11] the target is T1, Phosphatidylinositol 4,5-bisphosphate 3-kinase catalytic subunit delta isoform (Homo sapiens, UniProt O00329).
T1 sequence (O00329 whole entry): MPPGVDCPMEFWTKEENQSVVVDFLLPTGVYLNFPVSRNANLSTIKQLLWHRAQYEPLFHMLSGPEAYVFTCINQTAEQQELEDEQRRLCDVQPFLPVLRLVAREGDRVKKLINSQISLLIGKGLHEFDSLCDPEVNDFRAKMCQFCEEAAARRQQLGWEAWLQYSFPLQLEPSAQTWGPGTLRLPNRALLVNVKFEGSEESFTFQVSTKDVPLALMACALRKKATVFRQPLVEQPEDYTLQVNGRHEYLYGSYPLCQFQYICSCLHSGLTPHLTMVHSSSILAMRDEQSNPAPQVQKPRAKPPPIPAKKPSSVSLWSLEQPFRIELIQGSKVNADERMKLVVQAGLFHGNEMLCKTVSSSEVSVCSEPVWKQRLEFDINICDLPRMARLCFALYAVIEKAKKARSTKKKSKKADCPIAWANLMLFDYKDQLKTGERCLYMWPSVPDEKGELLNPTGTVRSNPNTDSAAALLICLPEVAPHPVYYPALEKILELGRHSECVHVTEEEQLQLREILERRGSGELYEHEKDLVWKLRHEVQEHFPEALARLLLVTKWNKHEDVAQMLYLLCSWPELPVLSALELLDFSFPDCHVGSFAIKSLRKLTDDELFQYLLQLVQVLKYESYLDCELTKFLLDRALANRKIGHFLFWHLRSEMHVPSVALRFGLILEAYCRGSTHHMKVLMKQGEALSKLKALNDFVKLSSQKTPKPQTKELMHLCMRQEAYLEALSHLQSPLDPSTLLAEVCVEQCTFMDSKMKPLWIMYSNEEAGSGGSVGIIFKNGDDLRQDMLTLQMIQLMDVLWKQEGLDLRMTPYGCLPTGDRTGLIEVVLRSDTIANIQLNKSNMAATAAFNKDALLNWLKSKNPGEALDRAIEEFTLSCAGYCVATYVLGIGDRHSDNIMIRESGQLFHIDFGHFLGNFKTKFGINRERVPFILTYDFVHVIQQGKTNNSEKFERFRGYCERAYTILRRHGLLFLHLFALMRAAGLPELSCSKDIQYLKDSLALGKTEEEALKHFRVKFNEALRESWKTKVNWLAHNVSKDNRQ
Nature of the data set: Inhibition of PI3Kdelta in human whole blood assessed as reduction in anti-FCepsilonR1 mAb-stimulated basophil activation preincubated for 60 mins followed by anti-FCepsilonR1 mAb stimulation and measured after 25 mins by flow cytometry analysis. It is filed as tissue-based.

Data set [12] is described as follows: MRT in Sprague-Dawley rat at 1 mg/kg, iv measured over 24 hrs by LC/MS/MS analysis. The data set is classed as ADME, organism-based. The conditions noted are these: in vivo. Put shortly:
as §1

Data set [13] can be described thus: Plasma concentration in Lewis rat at 1 to 5 mg/kg, po measured at 12 hrs. The data set is classed as ADME, organism-based. The following applies: dose 1-5 mg/kg. An outline of the steps:
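Female Lewis rats given a single oral dose of 1 or 5 mg/kg; plasma concentration–time profiles determined; mean ± SD, n = 3.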

The text below walks through data of ChEMBL document CHEMBL4765230, “Discovery of Orally Efficacious Phosphoinositide 3-Kinase δ Inhibitors with Improved Metabolic Stability” (J Med Chem, 2016).

Chain of Phosphatidylinositol 4,5-bisphosphate 3-kinase catalytic subunit alpha isoform (P42337 whole entry, canonical isoform): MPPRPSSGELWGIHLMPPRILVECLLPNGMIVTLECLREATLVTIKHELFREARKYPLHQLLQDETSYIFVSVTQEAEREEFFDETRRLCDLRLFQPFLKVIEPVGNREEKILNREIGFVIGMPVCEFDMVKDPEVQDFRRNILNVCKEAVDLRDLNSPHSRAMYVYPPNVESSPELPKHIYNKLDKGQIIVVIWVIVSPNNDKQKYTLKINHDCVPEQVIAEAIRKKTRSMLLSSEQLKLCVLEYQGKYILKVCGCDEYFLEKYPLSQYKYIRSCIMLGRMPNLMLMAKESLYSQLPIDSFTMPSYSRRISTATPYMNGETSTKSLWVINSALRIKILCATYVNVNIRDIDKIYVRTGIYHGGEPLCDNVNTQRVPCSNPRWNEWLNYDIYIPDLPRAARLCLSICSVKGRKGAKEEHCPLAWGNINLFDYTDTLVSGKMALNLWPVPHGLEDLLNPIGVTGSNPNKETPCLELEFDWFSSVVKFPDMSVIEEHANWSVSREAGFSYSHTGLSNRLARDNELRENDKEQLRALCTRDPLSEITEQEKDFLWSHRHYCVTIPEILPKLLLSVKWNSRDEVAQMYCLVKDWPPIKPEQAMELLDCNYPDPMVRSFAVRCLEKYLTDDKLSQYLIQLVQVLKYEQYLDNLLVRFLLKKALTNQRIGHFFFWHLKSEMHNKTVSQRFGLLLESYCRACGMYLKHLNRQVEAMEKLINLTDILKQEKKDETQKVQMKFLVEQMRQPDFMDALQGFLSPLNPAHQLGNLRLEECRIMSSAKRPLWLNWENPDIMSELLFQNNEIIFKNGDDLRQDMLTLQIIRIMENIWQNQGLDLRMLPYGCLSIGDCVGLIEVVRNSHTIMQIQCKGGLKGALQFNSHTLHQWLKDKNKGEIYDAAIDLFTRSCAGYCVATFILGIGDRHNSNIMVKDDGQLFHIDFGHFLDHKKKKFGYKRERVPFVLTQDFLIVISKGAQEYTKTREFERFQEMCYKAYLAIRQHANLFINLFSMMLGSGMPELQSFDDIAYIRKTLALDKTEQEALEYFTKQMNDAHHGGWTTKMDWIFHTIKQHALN
Chain of PI3-kinase p110-alpha/p85-alpha (P27986 whole entry): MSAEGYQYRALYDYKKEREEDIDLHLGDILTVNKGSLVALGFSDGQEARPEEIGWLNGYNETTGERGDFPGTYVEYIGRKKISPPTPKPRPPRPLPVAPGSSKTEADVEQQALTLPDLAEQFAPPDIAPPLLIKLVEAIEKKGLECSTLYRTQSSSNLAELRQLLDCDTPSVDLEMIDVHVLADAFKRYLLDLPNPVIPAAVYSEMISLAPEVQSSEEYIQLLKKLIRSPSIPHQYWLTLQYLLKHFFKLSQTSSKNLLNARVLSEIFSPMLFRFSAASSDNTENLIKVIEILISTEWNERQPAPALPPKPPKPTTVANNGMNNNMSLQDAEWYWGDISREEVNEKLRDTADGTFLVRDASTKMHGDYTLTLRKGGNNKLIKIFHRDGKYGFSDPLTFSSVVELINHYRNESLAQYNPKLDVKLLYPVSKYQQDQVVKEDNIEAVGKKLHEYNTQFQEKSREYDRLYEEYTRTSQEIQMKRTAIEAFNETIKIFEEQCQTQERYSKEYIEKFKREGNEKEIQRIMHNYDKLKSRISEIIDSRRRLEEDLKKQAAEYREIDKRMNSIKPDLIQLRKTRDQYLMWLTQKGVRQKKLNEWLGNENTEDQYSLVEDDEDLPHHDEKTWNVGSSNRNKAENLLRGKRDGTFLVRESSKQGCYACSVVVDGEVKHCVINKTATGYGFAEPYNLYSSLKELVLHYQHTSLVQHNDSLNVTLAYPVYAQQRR
Chain of PI3-kinase p110-alpha/p85-alpha (P42336 whole entry): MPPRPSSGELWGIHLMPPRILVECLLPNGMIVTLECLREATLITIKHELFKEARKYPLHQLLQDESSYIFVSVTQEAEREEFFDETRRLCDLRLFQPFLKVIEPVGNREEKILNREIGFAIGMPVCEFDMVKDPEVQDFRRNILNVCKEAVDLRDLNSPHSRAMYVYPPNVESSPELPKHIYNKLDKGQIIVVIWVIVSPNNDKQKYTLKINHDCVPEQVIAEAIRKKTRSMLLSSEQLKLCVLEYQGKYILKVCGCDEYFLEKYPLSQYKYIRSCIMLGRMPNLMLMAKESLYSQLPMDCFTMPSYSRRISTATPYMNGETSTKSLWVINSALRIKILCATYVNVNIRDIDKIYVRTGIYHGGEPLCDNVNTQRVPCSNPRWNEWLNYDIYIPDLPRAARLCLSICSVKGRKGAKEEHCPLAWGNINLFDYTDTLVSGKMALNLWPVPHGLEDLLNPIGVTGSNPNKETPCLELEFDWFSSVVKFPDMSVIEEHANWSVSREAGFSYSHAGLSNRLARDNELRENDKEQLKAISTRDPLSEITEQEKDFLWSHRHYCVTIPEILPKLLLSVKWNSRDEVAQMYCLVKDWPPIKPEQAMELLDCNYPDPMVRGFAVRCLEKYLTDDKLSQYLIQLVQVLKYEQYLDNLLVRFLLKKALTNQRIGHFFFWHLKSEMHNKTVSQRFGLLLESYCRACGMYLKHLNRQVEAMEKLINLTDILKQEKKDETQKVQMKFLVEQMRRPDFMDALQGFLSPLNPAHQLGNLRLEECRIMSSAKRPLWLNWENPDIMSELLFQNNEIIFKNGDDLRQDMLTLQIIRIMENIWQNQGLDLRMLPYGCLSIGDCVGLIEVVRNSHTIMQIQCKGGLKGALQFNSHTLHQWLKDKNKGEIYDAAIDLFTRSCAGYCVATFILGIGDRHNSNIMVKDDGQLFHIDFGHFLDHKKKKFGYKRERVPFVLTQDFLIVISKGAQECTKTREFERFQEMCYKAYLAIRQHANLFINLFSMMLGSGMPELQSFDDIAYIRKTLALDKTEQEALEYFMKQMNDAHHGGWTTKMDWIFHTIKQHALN
Chain of PI3K p110 beta/p85 alpha (P27986 whole entry): as the sequence (P27986 whole entry) above
Chain of PI3K p110 beta/p85 alpha (P42338 whole entry): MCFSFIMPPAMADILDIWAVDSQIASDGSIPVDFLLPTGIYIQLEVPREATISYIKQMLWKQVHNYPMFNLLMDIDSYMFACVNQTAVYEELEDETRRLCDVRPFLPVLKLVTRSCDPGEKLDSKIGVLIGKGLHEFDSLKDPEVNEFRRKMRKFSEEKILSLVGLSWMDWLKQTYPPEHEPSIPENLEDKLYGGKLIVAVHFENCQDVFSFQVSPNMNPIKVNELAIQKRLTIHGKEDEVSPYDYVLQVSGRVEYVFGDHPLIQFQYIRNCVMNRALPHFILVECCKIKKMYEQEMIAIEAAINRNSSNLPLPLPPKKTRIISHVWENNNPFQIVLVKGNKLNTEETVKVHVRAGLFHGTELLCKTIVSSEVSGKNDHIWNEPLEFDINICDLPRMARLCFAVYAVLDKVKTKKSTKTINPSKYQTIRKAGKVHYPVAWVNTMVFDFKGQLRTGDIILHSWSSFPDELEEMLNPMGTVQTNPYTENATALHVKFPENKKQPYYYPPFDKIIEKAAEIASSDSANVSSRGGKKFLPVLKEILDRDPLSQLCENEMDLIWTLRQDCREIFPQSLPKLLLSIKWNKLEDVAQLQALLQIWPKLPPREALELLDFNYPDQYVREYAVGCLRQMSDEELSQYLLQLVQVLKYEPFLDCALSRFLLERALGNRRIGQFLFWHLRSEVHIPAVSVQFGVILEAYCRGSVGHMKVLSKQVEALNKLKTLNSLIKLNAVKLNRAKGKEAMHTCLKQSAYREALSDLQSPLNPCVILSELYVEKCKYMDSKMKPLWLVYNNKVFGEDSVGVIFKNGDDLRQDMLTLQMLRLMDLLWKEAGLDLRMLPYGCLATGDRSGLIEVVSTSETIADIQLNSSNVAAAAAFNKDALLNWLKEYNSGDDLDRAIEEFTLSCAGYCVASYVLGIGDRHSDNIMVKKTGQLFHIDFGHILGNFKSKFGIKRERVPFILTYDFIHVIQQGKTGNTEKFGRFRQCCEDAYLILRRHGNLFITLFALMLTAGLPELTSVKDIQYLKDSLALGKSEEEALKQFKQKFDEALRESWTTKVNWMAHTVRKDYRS

As for `N#Cc1c(N)nc(N)nc1N[C@H](c1nc2c(F)ccc(Cl)c2c(=O)n1-c1cccnc1)C1CC1` [GS-9901], the values for the MRT in data set [1] and in data set [12] were 3.05 h and 1.95 h, respectively. The Vd in data set [2] is 0.83 L/kg. The clearance is 0.43 L/h/kg in data set [3], 0.54 L/h/kg in data set [4] and 0.54 L/h/kg in data set [5]. Further, the IC50 worked out at 0.1 µM at PI3K p110 beta/p85 alpha and 0.75 µM in data set [6]. In addition, the Activity result in [7] is recorded as “Non-Toxic”; in the data set on Rattus norvegicus [8], 31%; with Rattus norvegicus [9], 67%. Further, the figures for the EC50 in [10] and in data set [11] were 1.17 µM and 0.001 µM, respectively. The concentration at 12 h in data set [13] was over 0.032 µM.
